Data set [1] deals with Aorta. The data set can be described thus: Vasodilatory activity in Wistar rat endothelium-intact aorta assessed as reversibility of reduction of acetylcholine-induced vasoconstriction in presence of ODQ. More on the design: concentration or dose not given beside the values. The format is functional.
Data set [2] deals with Aorta. The data set can be described thus: Vasodilatory activity in Wistar rat endothelium-intact aorta assessed as reduction of acetylcholine-induced vasoconstriction. The format is functional, tissue-based. In a few lines: (§1)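 Male Wistar rat aortic rings (~3 mm) in a myograph at 37 °C in oxygenated Krebs, stretched to 15 mN, with maximal contraction set by 60 mM KCl and endothelium checked with ACh. Precontracted rings received NHG as a single 100 μM dose or cumulatively at 1−100 μM. Parallel rings were exposed before and during dosing to L-NAME 200 μM, L-Arg 100 μM, Hb 10 μM or ODQ 50 μM.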

For data set [3], the system named is Aorta. Briefly: Vasodilatory activity in Wistar rat endothelium-intact aorta assessed as reduction of acetylcholine-induced vasoconstriction at 100 uM in presence of L-Arg. The format is functional, tissue-based. A digest of the protocol:
as §1

Data set [4] has as its system Aorta. The data set can be described thus: Vasodilatory activity in Wistar rat endothelium-intact aorta assessed as reduction of acetylcholine-induced vasoconstriction at 100 uM in presence of ODQ. The format is functional, tissue-based. A digest of the protocol: as §1
Data set [5] concerns Aorta. Briefly: Vasodilatory activity in Wistar rat endothelium-intact aorta assessed as reduction of acetylcholine-induced vasoconstriction at 100 uM in presence of hemoglobin. It is filed as functional, tissue-based. In a few lines: as §1
Data set [6] relates to Aorta. The data set can be described thus: Vasodilatory activity in Wistar rat endothelium-intact aorta assessed as reduction of acetylcholine-induced vasoconstriction at 100 uM in presence of L-NAME. It is filed as functional, tissue-based. In a few lines: as §1
The subject of data set [7] is Aorta. The data set can be described thus: Vasodilatory activity in Wistar rat endothelium-intact aorta assessed as reduction of acetylcholine-induced vasoconstriction at 100 uM. It is filed as functional, tissue-based. In a few lines: as §1
Data set [8] is filed under the species Rattus norvegicus. Briefly: Induction of NOx production in Wistar rat renal medullar homogenates at 100 uM after 1 hr by Griess test in presence of gamma-glutamyl transpeptidase. It is filed as functional, tissue-based. Particulars: Renal medulla. In general terms: Griess reagent forms a coloured azo dye with nitrite.
For data set [9], the species on record is Rattus norvegicus. The data set can be described thus: Induction of NOx production in Wistar rat renal cortex homogenates at 100 uM after 1 hr by Griess test in presence of gamma-glutamyl transpeptidase. The format is functional, tissue-based.
Data set [10] relates to Liver. The data set can be described thus: Induction of NOx production in Wistar rat liver homogenates at 100 uM after 1 hr by Griess test in presence of gamma-glutamyl transpeptidase. The format is functional, tissue-based.
The nature of data set [11]: Induction of xanthine/xanthine oxidase-mediated NOx production at 100 uM after 1 hr by Griess test in presence of gamma-glutamyl transpeptidase. It is filed as physicochemical.
The species entered for data set [12] is Rattus norvegicus. The data set can be described thus: Induction of NOx production in Wistar rat renal medullar homogenates at 100 uM after 1 hr by Griess test in presence of L-NAME. Particulars: Renal medulla. It is filed as functional, tissue-based. In a few lines:
(§2)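 Crude homogenates of liver, renal cortex or renal medulla from freshly killed adult male Wistar rats, prepared in ice-cold HBSS with 1% Triton X. NHG at 100 μM was incubated for 1 h at 37 °C, with or without L-NAME (200 μM), then spun at 1000g and 4 °C. NOx (nitrite + nitrate) was measured by Griess assay. n = 4−5; paired t-tests.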

The species named for data set [13] is Rattus norvegicus. Briefly: Induction of NOx production in Wistar rat renal cortex homogenates at 100 uM after 1 hr by Griess test in presence of L-NAME. The format is functional, tissue-based. In a few lines:
as §2

The subject of data set [14] is Liver. Briefly: Induction of NOx production in Wistar rat liver homogenates at 100 uM after 1 hr by Griess test in presence of L-NAME. The format is functional, tissue-based. A digest of the protocol: as §2
Data set [15] can be described thus: Induction of xanthine/xanthine oxidase-mediated NOx production at 100 uM after 1 hr by Griess test in presence of allopurinol. The format is physicochemical. In a few lines: (§3)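 Cell-free xanthine/xanthine oxidase (100 μM X / 100 mU XO) was made fresh daily in KPE buffer. NHG at 100 μM was incubated for 1 h at 37 °C, with or without allopurinol (100 μM), then centrifuged at 1000g and 4 °C. NOx was measured by Griess assay. n = 4−5; paired t-tests.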

For data set [16], the species on record is Rattus norvegicus. The data set can be described thus: Induction of NOx production in Wistar rat renal medullar homogenates at 100 uM after 1 hr by Griess test. Particulars: Renal medulla. The format is functional, tissue-based. In a few lines:
as §2

For data set [17], the species on record is Rattus norvegicus. The data set can be described thus: Induction of NOx production in Wistar rat renal cortex homogenates at 100 uM after 1 hr by Griess test. It is filed as functional, tissue-based. In a few lines: as §2
Data set [18] deals with Liver. The data set can be described thus: Induction of NOx production in Wistar rat liver homogenates at 100 uM after 1 hr by Griess test. The format is functional, tissue-based. A digest of the protocol:
as §2

Data set [19] can be described thus: Induction of xanthine/xanthine oxidase-mediated NOx production at 100 uM after 1 hr by Griess test. It is filed as physicochemical. In a few lines:
as §3

Data set [20] has as its system Aorta. The data set can be described thus: Vasodilatory activity in Wistar rat endothelium-intact aorta assessed as reduction of acetylcholine-induced vasoconstriction at 100 uM in presence of gamma-glutamyl transpeptidase. The format is functional. In a few lines: (§4)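 Aortic ring myograph (rat, 37 °C, Krebs, precontracted). The glutamyl prodrug at 10 mM was preincubated with γ-GT (100 mU/5 mM gly-gly) for 1 h at 37 °C before addition to the bath at 100 μM. Hemoglobin (10 μM), where present, was used as NO scavenger.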

Data set [21] concerns Aorta. The data set can be described thus: Vasodilatory activity in Wistar rat endothelium-intact aorta assessed as reduction of acetylcholine-induced vasoconstriction at 100 uM in presence of gamma-glutamyl transpeptidase and oxyhemoglobin. The format is functional, tissue-based. A digest of the protocol:
as §4

In data set [22] the test system is Kidney. The data set can be described thus: Prodrug activation in Wistar rat kidney homogenates assessed as formation of N-(4-Phenylethyl)-N'-hydroxyguanidine Hydrochloride at 1 to 100 uM. Particulars: tissue homogenate, TDE = time-dependent effect. It is filed as tissue-based. A digest of the protocol: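 Prodrug at 1, 10 or 100 μM was incubated with freshly pooled (n = 3) male Wistar rat kidney homogenate. Samples were taken every 15 min over 45 min, and the parent NHG was quantified by positive-ion LC-MS/MS on a C18 column with 0.1% formic acid in 95% water/5% acetonitrile. Total protein was determined by Lowry assay.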

For data set [23], the system named is Kidney. The data set can be described thus: Prodrug activation in Wistar rat kidney homogenates assessed as formation of N-(4-Phenylethyl)-N'-hydroxyguanidine Hydrochloride after 10 to 40 mins. It is filed as tissue-based. Particulars: tissue homogenate.
For data set [24], the system named is Kidney. The data set can be described thus: Vasodilatory activity in Wistar rat isolated perfused rat kidney model in presence of gamma-glutamyl transpeptidase. It is filed as functional, tissue-based. A digest of the protocol:
(§5)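 Isolated perfused kidney from a pentobarbital-anaesthetized (i.p.) male Wistar rat, perfused at 10 mL/min with perfusion pressure read via a side-port transducer. After 20 min equilibration, pressure was raised to 120−140 mmHg with phenylephrine (0.3 μM increments). Compound was added cumulatively to the perfusate (1 μM to 1 mM).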

The test system of data set [25] is Kidney. Briefly: Vasodilatory activity in Wistar rat isolated perfused rat kidney model at 250 uM in presence of gamma-glutamyl transpeptidase. It is filed as functional, tissue-based. A digest of the protocol: as §5

Activity calls are given as the source filed them. The rule behind the calls is not given here.

What is called EC50 is the concentration giving half of the maximal effect.

For the compound `Cl.N=C(NO)NCc1ccccc1`, in the data set on Aorta [1], the Activity was found to be 37%. The EC50 with Aorta [2] was 12.6 µM.
Turning to `Cc1ccc(CCN/C(N)=N/O)cc1.Cl`, the Activity with Aorta [1] was 35%. Moreover, the EC50 with Aorta [2] was 12.6 µM.
On to `N/C(=N\O)NCCc1ccc(O)cc1`, for which the EC50 in the data set with Aorta [2] was 63.1 µM.
As for `COc1ccccc1CCN/C(N)=N/O.Cl`, in the data set with Aorta [1], the Activity is given as 14%. Further, the EC50 in the data set with Aorta [2] is 20 µM.
On to `Cl.N/C(=N\O)NCCc1ccc(Cl)cc1`, for which the Activity in the data set with Aorta [1] is recorded as 11%. In addition, the EC50 in the data set on Aorta [2] was 100 µM.
In the case of `Cl.N/C(=N\O)NCCc1ccc(Br)cc1`, in the data set on Aorta [1], the Activity amounted to 34%. Moreover, the EC50 with Aorta [2] is 15.8 µM.
`N=C(NO)NCCC[C@H](N)C(=O)O`: the outcome in the data set with Aorta [3], in the data set on Aorta [4], with Aorta [5], in the data set with Aorta [6], in the data set listed under Rattus norvegicus [8] and in the data set listed under Rattus norvegicus [9] was inactive. Moreover, the result in the data set on Liver [10], in the data set listed under Rattus norvegicus [12], in the data set filed under Rattus norvegicus [13] and with Liver [14] was inactive. The outcome in the data set on Aorta [7] was Active. The Activity entry was “Not Active” in data set [11]; “Not Active” in data set [15]; 5 µM in the data set listed under Rattus norvegicus [16]; 5 µM in the data set filed under Rattus norvegicus [17]; 5 µM in the data set with Liver [18]; 5 µM in data set [19].
Take `CN(CCCC(=O)O)C(N)=O`: in the data set with Aorta [2], the pEC50 entry is “inactive”. For the same compound, the outcome in the data set filed under Rattus norvegicus [12], in the data set filed under Rattus norvegicus [13] and in the data set on Liver [14] was Active. Moreover, the Activity result is “Active” in data set [15]; 1 µM in the data set listed under Rattus norvegicus [16]; 1 µM in the data set filed under Rattus norvegicus [17]; 1 µM in the data set with Liver [18]; “Not Active” in [19].
Regarding `Cl.N/C(=N\O)NCCc1cccc2ccccc12`, in the data set with Aorta [1], the Activity is 1%. In addition, the half-maximal effective concentration (EC50) in the data set with Aorta [2] is 50.1 µM.
For `Cl.N/C(=N\O)NCCCCc1ccccc1`, in that order: 28% and 631 µM.
With `CN(CCCC(=O)O)c1noc(CC[C@H](N)C(=O)O)n1`, the result with Aorta [20] and with Aorta [7] was inactive.
Take `CN(CCCC(=O)O)/C(=N\O)NC(=O)CC[C@H](N)C(=O)O`: the result in the data set on Aorta [21] and in the data set with Aorta [7] was inactive. In the data set on Aorta [20], the Activity came out at 18%.
In the case of `CN(CCCC(=O)O)/C(N)=N/O`, the result in the data set on Aorta [6] was inactive. Also, the result with Aorta [7] was Active. For the same compound, the Activity is 1 µM in the data set filed under Rattus norvegicus [16], 1 µM in the data set listed under Rattus norvegicus [17], 1 µM in the data set on Liver [18] and “Active” in data set [19].
`N/C(=N\OCc1ccc(NC(=O)CC[C@H](N)C(=O)O)cc1)NCCc1ccccc1`: the Drug metabolism entry in the data set on Kidney [22] was “tde”; in the data set on Kidney [23], “Dose-dependent effect”. The EC50 in the data set on Kidney [24] turned out to be 50 µM. For the same compound, the outcome with Aorta [1], in the data set on Aorta [20] and in the data set on Aorta [7] was Active.
In the case of `CCCCN/C(N)=N/O.Cl`, the Activity with Aorta [1] turned out to be 100%. In addition, the EC50 in the data set on Aorta [2] was 31.6 µM.
As for `Cl.N/C(=N\O)NCCCc1ccccc1`, the Activity in the data set on Aorta [1] worked out at 68%. In the data set with Aorta [2], the EC50 was 15.8 µM.
In the case of `Cl.N/C(=N\O)NCCc1ccccc1`, the result in the data set on Aorta [3], in the data set on Aorta [4], in the data set with Aorta [5] and in the data set on Aorta [6] was inactive. Besides, the Activity in the data set with Aorta [1] was determined as 75%. Moreover, the EC50 in the data set on Aorta [2] was 25.1 µM.
Regarding `COc1ccc(CCN/C(N)=N/O)cc1.Cl`, in the data set on Aorta [1], the Activity was 40%. For the same compound, in the data set with Aorta [2], the EC50 is 50.1 µM.
For `COc1cccc(CCN/C(N)=N/O)c1.Cl`, in that order: 9% and 3.98 µM.
For `N[C@@H](CCC(=O)NCCCC(=O)N/C(=N\OC(=O)CCCNC(=O)CC[C@H](N)C(=O)O)NCCc1ccccc1)C(=O)O`, the outcome with Kidney [25] was inactive.
Take `Cl.N/C(=N\O)NCCc1ccc(F)cc1`: the Activity in the data set with Aorta [1] is recorded as 11%. Further, the EC50 in the data set with Aorta [2] was 63.1 µM.

The values are drawn from ChEMBL document CHEMBL2396521, “Development and characterization of glutamyl-protected N-hydroxyguanidines as reno-active nitric oxide donor drugs with therapeutic potential in acute renal failure” (J Med Chem, 2013).
